A short description of test [1]: reduced viability of SK-BR-3 breast cancer cells – cell-based, 24 h, human, pilot screen (AID 572;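 active = viability at or below 10% of carrier control in both of two separate runs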;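 note: compound exposure lasted between 18 and 24 h rather than exactly 24 h; 100% = carrier-treated control wells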). The following applies: SK-BR-3 viability, CellTiter-Glo luminescence, at 10 µM, stronger effect = lower value.
A short description of test [2]: HUVEC growth inhibition – cell-based, human, primary screen (AID 575;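 active = viability at or below 30% in both replicate assays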;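 note: 100% = median of untreated cell wells with 0.1% DMSO on each plate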). As to conditions: HUVEC proliferation, CellTiter-Glo luminescence, 72 h; at 10 µM; stronger effect = lower value. The essentials:
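system = HUVEC primary cells | amount = 1250 cells/well | buffer or medium = supplemented EBM, 2% fetal bovine serum | dosing = single-point 10 µM, DMSO 0.1% final | times = 72 h compound incubation | detection = CTG luminescence | read-out = % viability relative to median vehicle-well signal on each plate | control set = vehicle and MePR control wells | format = collagen-coated 384-well format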

A short description of test [3]: H69AR cell proliferation blockers – human, duplicate replicates, primary screen (AID 580).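 Note: 100% = mean luminescence of untreated wells and 0% = no signal.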 As to conditions: H69AR lung tumor cells viability, ATP luminescence, 72 h; at 10 µM; stronger effect = lower value.
Test [4] can be described thus: MRP1 drug-resistance reversers in H69AR cells – cell-based, doxorubicin co-treatment, pilot screen (AID 601;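 active = viability loss from added drug above about 55%, and viability with drug at most 40%, in both replicates, limit read from the data, passing the limit was not always enough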). As to conditions: CellTiter-Glo, 72 h, at 10 µM; for differential viability (reversal): stronger effect = higher value.
Test [5] is described as follows: yeast transport mutant growth inhibition pilot in 384-well plates, post-Golgi transport modulator project (AID 636; in the data active = inhibition above about 31%). As to conditions: absorbance 615 nm, about 18 h, stronger effect = higher value.
A short description of test [6]: growth suppression of yeast trafficking mutant, preliminary HTS, modulators of trafficking downstream of Golgi apparatus project, 1536-format plate, OD 615 nm (AID 637; in the data active = inhibition above about 30%). As to conditions: yeast transport mutant growth, absorbance 615 nm, 18 h; stronger effect = higher value.
Where [7] appears, read: H69AR cells + 2 uM doxorubicin, measured here: viability with 2 uM doxorubicin, stronger effect = lower value.
[8] abbreviates: H69AR cells, compound alone cytotoxicity.

Where “and” joins values, the source holds several entries; their conditions need not be identical. Equal values may be shown once. Calls of active or inactive are those of the source.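 Rule for the calls, unless noted: active = viability at or under a set limit in both replicates, limit being median viability minus 3 SD (cut at about 48% in these data, passing the limit was not always enough); inconclusive = at or under the limit in just one replicate; inactive = at or above the limit in both replicates.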

Take `Cc1nnc(NC(=O)C2CCCO2)s1` (stereo not drawn): the viability in test [1] is 90% (inactive); in test [2], 105% (inactive); in test [3] it was 96.4% (inactive); in test [4] (setting [7]) it was 107%; in test [4] (setting [8]), 96.4%. Moreover, the differential viability (reversal) in test [4] (H69AR cells + 2 uM doxorubicin) was -10.5% (inactive). Further, the results for the inhibition in test [5] and in test [6] were -2.47% (inactive) and -0.91% (inactive), respectively.
For the compound `CCCC(=O)Nc1cc(-c2nnc(OC)c3ccccc23)ccc1N1CCOCC1`, the viability was 109% (inactive) in test [1]; 84.6% (inactive) in test [2]; 94.5% (inactive) in test [3]; 102% in test [4] (setting [7]); 94.5% in test [4] (setting [8]). In addition, the differential viability (reversal) in test [4] (H69AR cells + 2 uM doxorubicin) was -7.97% (inactive). Further, the values for the inhibition in test [5] and in test [6] were 0.96% (inactive) and 3.71% (inactive), respectively.
As to `CCSCc1nnc(SCC(=O)Nc2cccc(SC)c2)n1C`, the viability in test [1] is 66% (inactive); in test [2], 84.3% (inactive); in test [3], 90.3% (inactive); in test [4] (setting [7]) it was 105%; in test [4] (setting [8]), 90.3%. Further, in test [4] (H69AR cells + 2 uM doxorubicin), the differential viability (reversal) is -14.9% (inactive). Besides, the inhibition was -6.58% (inactive) in test [5] and -0.18% (inactive) in test [6].
`Cc1onc(-c2c(F)cccc2Cl)c1C(=O)Nc1nc2c(s1)CCCC2`: the viability was 109% (inactive) in test [1]; 92.7% (inactive) in test [2]; 77.3% (inactive) in test [3]; 104% in test [4] (setting [7]); 77.3% in test [4] (setting [8]). Besides, the differential viability (reversal) in test [4] (H69AR cells + 2 uM doxorubicin) is -27% (inactive). Further, the inhibition was -3.29% (inactive) in test [5] and -1.09% (inactive) in test [6].
On to `COc1ccc(/C=C/C(=O)Nc2ccccc2C(=O)O)cc1OC`, for which the viability in test [1] is 104% (inactive); in test [2], 64.4% (inactive); in test [3] it was 94.7% (inactive); in test [4] (setting [7]), 94.1%; in test [4] (setting [8]), 94.7%. In addition, in test [4] (H69AR cells + 2 uM doxorubicin), the differential viability (reversal) is 0.56% (inactive). In addition, the inhibition in test [5] was 0.78% (inactive); in test [6] it was -1.83% (inactive).
For the compound `O=C1C(CCS(=O)c2ccccc2)C(=O)N(c2ccccc2)N1c1ccccc1` (stereo not drawn), the viability was 112% (inactive) in test [1]; 84.5% (inactive) in test [2]; 96.6% (inactive) in test [3]; 88.7% in test [4] (setting [7]); 96.6% in test [4] (setting [8]). For the same compound, in test [4] (H69AR cells + 2 uM doxorubicin), the differential viability (reversal) is 7.85% (inactive). Besides, the results for the inhibition in test [5] and in test [6] were 0.65% (inactive) and 10.7% (inactive), respectively.
On to `COc1ccccc1NC(=O)NC(N)=O`, for which the viability in test [1] was 102% (inactive); in test [2], 87.7% (inactive); in test [3], 96.4% (inactive); in test [4] (setting [7]) it was 94.5%; in test [4] (setting [8]), 96.4%. The differential viability (reversal) in test [4] (H69AR cells + 2 uM doxorubicin) was 1.88% (inactive). For the same compound, the results for the inhibition in test [5] and in test [6] were -5.89% (inactive) and 7.64% (inactive), respectively.
Regarding `COc1ccc(C2/C(=C(/O)c3ccc(OC(C)C)cc3)C(=O)C(=O)N2CCCN2CCOCC2)cc1` (stereo not drawn), the viability was 112% (inactive) in test [1]; 97.7% (inactive) in test [2]; 92.4% (inactive) in test [3]; 105% in test [4] (setting [7]); 92.4% in test [4] (setting [8]). Moreover, the differential viability (reversal) in test [4] (H69AR cells + 2 uM doxorubicin) was -12.4% (inactive). Besides, the inhibition in test [5] was -5.21% (inactive); in test [6] it was -1.09% (inactive).
Take `CC(C)[N+]1(C)[C@@H]2CC[C@H]1CC(OC(=O)C(CO)c1ccccc1)C2` (stereo partly drawn): the viability was 113% (inactive) in test [1]; 96% (inactive) in test [2]; 100% (inactive) in test [3]; 90.9% in test [4] (setting [7]); 100% in test [4] (setting [8]). Besides, the differential viability (reversal) in test [4] (H69AR cells + 2 uM doxorubicin) was 9.31% (inactive). The figures for the inhibition in test [5] and in test [6] were -6.36% (inactive) and -2.83% (inactive), respectively.
As to `O=C(Nc1ncnc2sc3c(c12)CCC3)c1ccco1`, the viability was 81% (inactive) in test [1]; 94% (inactive) in test [2]; 80.1% (inactive) in test [3]; 83% in test [4] (setting [7]); 80.1% in test [4] (setting [8]). For the same compound, in test [4] (H69AR cells + 2 uM doxorubicin), the differential viability (reversal) was -2.91% (inactive). For the same compound, the inhibition in test [5] was -4.73% (inactive); in test [6], 0.55% (inactive).
Consider `C=CCn1c(SCn2nnc3ccccc3c2=O)nnc1-c1ccc(Br)cc1`, for which the viability is 97% (inactive) in test [1]; 94.2% (inactive) in test [2]; 89.1% (inactive) in test [3]; 82% in test [4] (setting [7]); 89.1% in test [4] (setting [8]). Besides, the differential viability (reversal) in test [4] (H69AR cells + 2 uM doxorubicin) was 7.09% (inactive). In addition, the figures for the inhibition in test [5] and in test [6] were 43.2% (active) and 31.6% (active), respectively.
With `Cc1nnc(N(C)C(=O)Cc2ccc3c(c2)OCO3)s1`, the viability in test [1] was 94% (inactive); in test [2] it was 92.6% (inactive); in test [3], 94.6% (inactive); in test [4] (setting [7]), 89.3%; in test [4] (setting [8]), 94.6%. In addition, the differential viability (reversal) in test [4] (H69AR cells + 2 uM doxorubicin) is 5.27% (inactive). Besides, the figures for the inhibition in test [5] and in test [6] were 2.47% (inactive) and 8.71% (inactive), respectively.
For `COc1ccc(-n2ncc3c(NCc4ccc5c(c4)OCO5)ncnc32)cc1`, the viability is 92.5% (inactive) in test [1]; 49.8% (inactive) in test [2]; 6.44% (active) in test [3]; 17.4% in test [4] (setting [7]); 6.44% in test [4] (setting [8]). For the same compound, the differential viability (reversal) in test [4] (H69AR cells + 2 uM doxorubicin) is -11% (inactive). In addition, the inhibition in test [5] is -3.55% (inactive); in test [6], 3.71% (inactive).
Consider `COc1ccccc1N1CCN(CC(O)COc2cccc3ccccc23)CC1` (stereo not drawn), for which the viability in test [1] is 83% (inactive); in test [2], 74.9% (inactive); in test [3] it was 77.4% (inactive); in test [4] (setting [7]), 90.7%; in test [4] (setting [8]), 77.4%. Also, the differential viability (reversal) in test [4] (H69AR cells + 2 uM doxorubicin) is -13.3% (inactive). Besides, the inhibition in test [5] is -1.3% (inactive); in test [6] it was -1.5% (inactive).
With `O=C(O)CCc1ccc(-c2ccc(F)cc2)n1CCC(=O)O`, the viability in test [1] is 71% (inactive); in test [2], 104% (inactive); in test [3], 98.5% (inactive); in test [4] (setting [7]) it was 108%; in test [4] (setting [8]) it was 98.5%. For the same compound, in test [4] (H69AR cells + 2 uM doxorubicin), the differential viability (reversal) is -9.11% (inactive). Besides, the values for the inhibition in test [5] and in test [6] were -7.53% (inactive) and 3.45% (inactive), respectively.
As to `CCCCOc1cc(C(=O)NCCN(CC)CC)c2ccccc2n1`, the viability in test [1] was 99% (inactive) and 112% (inactive); in test [2], 53.4% (inactive) and 59.6% (inactive); in test [3], 89.5% (inactive) and 84.4% (inactive); in test [4] (setting [7]) it was 81.4% and 66.6%; in test [4] (setting [8]), 89.5% and 84.4%. For the same compound, the differential viability (reversal) in test [4] (H69AR cells + 2 uM doxorubicin) was 8.11% (inactive) and 17.8% (inactive). The inhibition in test [5] is -2.86% (inactive) and -0.26% (inactive); in test [6] it was 0.33% (inactive) and 6.5% (inactive).

The values are drawn from PubChem BioAssay.
